Type in all cases: functional
Assay [1] is described as follows: Cytotoxicity against mouse 212 cells after 6 days by MTT assay. Conditions: 144 h, read-out: ED50 (the source's name). Put shortly:
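The 212 line is an inducible Ha-ras-transformed NIH/3T3 line. It was grown in alpha MEM with 10% calf serum and antibiotics, plus 10 mM HEPES pH 7.3, at 37 °C in CO2. Cells were seeded at 1-3 × 10³/100 µL and allowed 6 h to attach. Medium was then swapped for fresh medium carrying various drug concentrations for 6 days. MTT (10 µL of 1 mg/mL) was added for 4 h at 37 °C, and formazan was dissolved in DMSO.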

The test system of another assay is T-24. Put plainly: Cytotoxicity against human T24 cells after 6 days by MTT assay. The note with it: T-24, 144 h, read-out: ED50 (the source's name). Put shortly: (§1)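 Human lines (hepatoma PLC/PRF/5, T24, cervical carcinoma HT-3 and SiHa) were kept in DMEM with 10% FBS, 2 mM L-glutamine and penicillin/streptomycin, plus 10 mM HEPES pH 7.3, at 37 °C in CO2. Cells at 1-3 × 10³/100 µL had 6 h to attach, then fresh medium with graded drug concentrations was added for 6 days. Survival was read by 4 h MTT (1 mg/mL in PBS, 10 µL) at 37 °C, with DMSO solubilization.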

Assay [2] can be described thus: Cytotoxicity against human PLC/PRF/5 cells after 6 days by MTT assay. The note with it: PLC-PRF-5, 144 h, read-out: ED50 (the source's name). Summed up: as §1
The next assay deals with Ca-Ski. Put plainly: Cytotoxicity against human CaSKi cells after 6 days by MTT assay. The note with it: 144 h, read-out: ED50 (the source's name). Put shortly:
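CaSki (human cervical carcinoma) kept in DMEM with 10% FBS, 2 mM L-glutamine and penicillin/streptomycin. For the assay, 1-3 × 10³ cells/100 µL were seeded and left 6 h to attach. Medium was then replaced with fresh medium holding a range of drug concentrations, plus 10 mM HEPES pH 7.3, at 37 °C in CO₂. After 6 days, MTT (1 mg/mL in PBS) was added for 4 h. Formazan was dissolved in DMSO.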

The subject of a further assay is SiHa. Put plainly: Cytotoxicity against human SiHa cells after 6 days by MTT assay. Conditions: 144 h, read-out: ED50 (the source's name). Summed up: as §1
For another assay, the system named is HT-3. Put plainly: Cytotoxicity against human HT3 cells after 6 days by MTT assay. The note with it: HT-3, 144 h, read-out: ED50 (the source's name). Put shortly: as §1

≈ marks a conversion by molar mass, not a printed value. Numbered stars: 1 amine (or outer) side, 2 acyl side, 3 side chain; on linkers, the order of the positions; unused ones are H or OH. Bridge positions count the residues as written; N and C are the ends. Square brackets hold non-standard residues; d marks the D form. Peptide text beside a SMILES is read from it. I, II: the chains in the order shown. Actinocin(1to9) = Cc1c2oc3c(C)ccc(C(=O)[*:2])c3nc-2c(C(=O)[*:1])c(N)c1=O; NMeV = CN[C@H](C(=O)O)C(C)C; Sar = CNCC(=O)O

Regarding `C=C(C)C(C)CC[C@@H](C(=O)O)[C@H]1[C@H](O)C[C@@]2(C)C3=C(CC[C@]12C)[C@@]1(C)CC[C@H](OC(C)=O)C(C)(C)[C@@H]1CC3` (stereo not given in full) [TSUGARIC ACID B], the EC50 in assay [1] stood at 10.3 µg/mL (≈ 19.5 µM).
With `CC(=O)O[C@@H]1CC[C@]2(C)C3=C(CC[C@H]2C1(C)C)[C@]1(C)CC[C@H]([C@@H](CCC=C(C)C)C(=O)O)[C@@]1(C)CC3` [TSUGARIC ACID A], the EC50 came out at 3.1 µg/mL (≈ 6.22 µM) in the assay with T-24 and 6.8 µg/mL (≈ 13.6 µM) in assay [2].
`CC(=O)O[C@H]1CC[C@]2(C)C3=C(CC[C@H]2C1(C)C)[C@]1(C)CC[C@H]([C@@H](CCC=C(C)C)C(=O)O)[C@@]1(C)CC3` [ACETYL TRAMETENOLIC ACID]: the EC50 in the assay on T-24 amounted to 5.8 µg/mL (≈ 11.6 µM); in assay [2], 9.2 µg/mL (≈ 18.4 µM); in the assay with Ca-Ski, 3.9 µg/mL (≈ 7.82 µM).
For the molecule `CC(C)=CCC[C@@H](C(=O)O)[C@H]1CC[C@@]2(C)C3=C(CC[C@]12C)[C@@]1(C)CCC(=O)C(C)(C)[C@@H]1CC3`, the EC50 worked out at 5.1 µg/mL (≈ 11.2 µM) with SiHa; 6.9 µg/mL (≈ 15.2 µM) in the assay with HT-3; 8.2 µg/mL (≈ 18 µM) in the assay with T-24; 12.1 µg/mL (≈ 26.6 µM) in assay [2]; 7.2 µg/mL (≈ 15.8 µM) in the assay with Ca-Ski.
`CC(=O)O[C@@H]1CC[C@]2(C)C3=C(CC[C@H]2C1(C)C)[C@]1(C)CC[C@H]([C@@H](CCC=C(C)C)C(=O)O[C@@H]2O[C@H](CO)[C@@H](O)[C@H](O)[C@H]2O)[C@@]1(C)CC3` [TSUGARIOSIDE A]: the EC50 in the assay with SiHa turned out to be 8.4 µg/mL (≈ 12.7 µM); in the assay on HT-3, 6.8 µg/mL (≈ 10.3 µM); in the assay with T-24, 1.73 µg/mL (≈ 2.62 µM).
Take `C=C(C)/C(C)=C\C[C@@H](C(=O)O[C@@H]1OC[C@@H](O)[C@H](O)[C@H]1O)[C@H]1CC[C@@]2(C)C3=C(CC[C@]12C)[C@@]1(C)CC[C@@H](OC(C)=O)C(C)(C)[C@@H]1CC3` [TSUGARIOSIDE C]: the EC50 is 9.5 µg/mL (≈ 14.8 µM) with SiHa, 7.2 µg/mL (≈ 11.2 µM) in the assay with HT-3, 8.6 µg/mL (≈ 13.4 µM) in the assay on T-24 and 6.5 µg/mL (≈ 10.1 µM) in assay [2].
In the case of `Cc1c2oc3c(C)ccc(C(=O)N[C@@H]4C(=O)N[C@H](C(C)C)C(=O)N5CCC[C@H]5C(=O)N(C)CC(=O)N(C)[C@@H](C(C)C)C(=O)O[C@@H]4C)c3nc-2c(C(=O)N[C@@H]2C(=O)N[C@H](C(C)C)C(=O)N3CCC[C@H]3C(=O)N(C)CC(=O)N(C)[C@@H](C(C)C)C(=O)O[C@@H]2C)c(N)c1=O` [DACTINOMYCIN] (I: T[dV]P[Sar][NMeV] / II: T[dV]P[Sar][NMeV]; ester I:1-I:C, II:1-II:C; linker I:N-II:N via Actinocin(1to9)), the EC50 in the assay on T-24 was 0.0015 µg/mL (≈ 0.00119 µM); in assay [2], 0.0014 µg/mL (≈ 0.00112 µM); in the assay on Ca-Ski, 0.0019 µg/mL (≈ 0.00151 µM).
With `CC(C)=CCC[C@@H](C(=O)O)[C@H]1CC[C@@]2(C)C3=C(CC[C@]12C)[C@@]1(C)CC[C@H](O)C(C)(C)[C@@H]1CC3` [TRAMETENOLIC ACID], the EC50 in the assay with SiHa worked out at 5.5 µg/mL (≈ 12 µM); with HT-3 it was 3.5 µg/mL (≈ 7.66 µM); with T-24, 4.4 µg/mL (≈ 9.63 µM); in the assay with Ca-Ski, 6.2 µg/mL (≈ 13.6 µM).
